{"data": "Measured values collected from several papers", "target": "Serine/threonine-protein kinase D1 (PRKD1, Homo sapiens, UniProt Q15139)", "Residues used in one study (Q15139 1-912)": "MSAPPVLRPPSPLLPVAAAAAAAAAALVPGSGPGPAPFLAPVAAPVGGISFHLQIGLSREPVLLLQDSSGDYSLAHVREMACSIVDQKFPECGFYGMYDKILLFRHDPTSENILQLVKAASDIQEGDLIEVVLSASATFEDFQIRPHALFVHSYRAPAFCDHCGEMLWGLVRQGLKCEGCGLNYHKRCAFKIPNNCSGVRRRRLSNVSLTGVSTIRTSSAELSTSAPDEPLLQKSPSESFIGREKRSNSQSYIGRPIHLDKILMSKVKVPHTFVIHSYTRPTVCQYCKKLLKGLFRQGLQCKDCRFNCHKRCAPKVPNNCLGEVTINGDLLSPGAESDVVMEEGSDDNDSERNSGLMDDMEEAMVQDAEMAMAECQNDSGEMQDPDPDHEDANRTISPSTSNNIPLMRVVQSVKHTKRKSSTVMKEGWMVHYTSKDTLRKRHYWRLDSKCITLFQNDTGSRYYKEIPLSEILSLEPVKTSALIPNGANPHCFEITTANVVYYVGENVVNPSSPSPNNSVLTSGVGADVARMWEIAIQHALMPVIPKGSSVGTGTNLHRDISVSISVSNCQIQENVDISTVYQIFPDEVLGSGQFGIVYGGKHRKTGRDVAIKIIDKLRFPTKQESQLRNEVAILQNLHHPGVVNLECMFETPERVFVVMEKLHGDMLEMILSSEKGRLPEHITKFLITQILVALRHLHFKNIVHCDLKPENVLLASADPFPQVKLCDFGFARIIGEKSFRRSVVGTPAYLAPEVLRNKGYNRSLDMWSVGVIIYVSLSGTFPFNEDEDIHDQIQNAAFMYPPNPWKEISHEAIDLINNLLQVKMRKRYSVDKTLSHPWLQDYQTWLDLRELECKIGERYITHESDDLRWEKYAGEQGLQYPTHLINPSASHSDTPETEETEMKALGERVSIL", "note": "Protocols differ between the studies behind these lines."}
{"SMILES": "CN(C)c1nccc(-c2cnc3ncccn23)n1", "test": "binding", "conditions": "1 µM", "remaining binding": "61%"}
{"SMILES": "O=C1NC(c2ccccn2)Sc2ccccc21 (centres unmarked)", "test": "cell-free assay, competition with immobilised ligand", "conditions": "1 µM", "remaining binding": "100%"}
{"SMILES": "CCN1CCN(Cc2ccc(C(=O)Nc3ccc(C)c(Oc4ccc5c(c4)CC(=O)N5)c3)cc2C(F)(F)F)CC1", "test": "binding, competition with immobilised ligand", "conditions": "1 µM", "remaining binding": "96%"}
{"SMILES": "N[C@@H]1CCN(c2nccc(-c3cnn4ncccc34)n2)C1", "test": "binding", "conditions": "1 µM", "remaining binding": "99%"}
{"SMILES": "COCCOc1nc(-c2ccc(Cl)nc2)nc2c1CN(C(=O)c1ncn3ccccc13)CC2", "test": "cell-free assay, competition with immobilised ligand", "conditions": "0.1 µM", "remaining binding": "90%"}
{"SMILES": "C[C@@H](c1ccc(-n2cnc3c(N)ncnc32)cc1)N1CCc2nn(C)c(Cc3ccccc3)c2C1=O", "test": "binding, competition with immobilised ligand", "conditions": "0.1 µM", "remaining binding": "48%"}
{"SMILES": "O=C(Nc1c[nH]nc1C(=O)NC1CCNCC1)c1cc(F)cc(F)c1", "test": "binding, competition with immobilised ligand", "conditions": "1 µM", "remaining binding": "94%"}
{"SMILES": "Cc1cc(NC(=O)c2cccc(S(F)(F)(F)(F)F)c2)cc(-n2ccn3nc(-c4cccnc4)cc23)c1", "test": "cell-free assay, competition with immobilised ligand", "conditions": "1 µM", "remaining binding": "100%"}
{"SMILES": "C[C@@H]1CCN(c2nccc(-c3cnn4ncccc34)n2)C1", "test": "binding", "conditions": "1 µM", "remaining binding": "100%"}
{"SMILES": "CC(=O)c1c(NS(C)(=O)=O)c2cc(-c3ccc(Cl)cc3)c(-c3ccc(Cl)cc3Cl)nc2n(C)c1=O", "test": "cell-free assay, competition with immobilised ligand", "conditions": "1 µM", "remaining binding": "100%"}
{"SMILES": "O=C(NCCCN1CCOCC1)c1ccc(Nc2ncc(Cl)c(-c3ccc(Cl)s3)n2)cc1", "test": "binding, competition with immobilised ligand", "conditions": "1 µM", "remaining binding": "30%"}
{"SMILES": "C[C@H](c1ccnc(Nc2nc3ccc(-c4cc(N(C)C)ncn4)cc3[nH]2)c1)N1CCN(C(=O)CC(F)(F)F)CC1", "test": "cell-free assay, competition with immobilised ligand", "conditions": "0.1 µM", "remaining binding": "100%"}
{"SMILES": "CC1CCCN1c1nccc(-c2cnn3ncccc23)n1 (centres unmarked)", "test": "binding", "conditions": "1 µM", "remaining binding": "100%"}
{"SMILES": "CCCOc1ccc([C@@H]2[C@@H](C(=O)O)[C@H](c3ccc4c(c3)OCO4)CN2CC(=O)Nc2c(CC)cccc2CC)cc1", "test": "cell-free assay, competition with immobilised ligand", "conditions": "1 µM", "remaining binding": "96%"}
{"SMILES": "O=C(NCCCN1CCOCC1)c1ccc(Nc2nccc(-c3cc4ccccc4s3)n2)cc1", "test": "binding, competition with immobilised ligand", "conditions": "1 µM", "remaining binding": "47%"}
{"SMILES": "CN(C)c1ncc(F)c(-c2cnn3ncccc23)n1", "test": "binding", "conditions": "1 µM", "remaining binding": "100%"}
{"SMILES": "COc1cnc(Nc2cccc(S(N)(=O)=O)c2)nc1N1CCN(c2ccccc2)C(=O)C1", "test": "binding, competition with immobilised ligand", "conditions": "1 µM", "remaining binding": "100%"}
{"SMILES": "O=C(c1ccc(Nc2ncc(Cl)c(-c3cc4ccccc4s3)n2)cc1)N1CCC(N2CCCC2)CC1", "test": "binding, competition with immobilised ligand", "conditions": "1 µM", "remaining binding": "28%"}
{"SMILES": "c1cnn2ncc(-c3ccnc(N4CCC45COC5)n3)c2c1", "test": "binding", "conditions": "1 µM", "remaining binding": "87%"}
{"SMILES": "Nc1ncc2c(n1)-c1c([nH]c3ccc(C#CC4CC4)cc13)CCCC2", "test": "binding, competition with immobilised ligand", "conditions": "1 µM", "remaining binding": "100%"}
